The values that follow come from ChEMBL document CHEMBL1667755, “2-hydroxyisoquinoline-1,3(2H,4H)-diones as inhibitors of HIV-1 integrase and reverse transcriptase RNase H domain: influence of the alkylation of position 4” (Eur J Med Chem, 2011).

Where only a bound is given, the exact number is not on record here.

Data set [1] addresses Human immunodeficiency virus type 1 integrase (Human immunodeficiency virus 1, UniProt Q7ZJM1). Description: Inhibition of HIV-1 integrase after 1 hr by immunosorbent assay. The method, boiled down: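 Overall integration ELISA. Substrate is annealed oligos (7 nM), one 3'-biotin-labelled and one 5'-digoxigenin-labelled, with integrase at […] as written. Reaction 1 h at 37 °C, then immunodetection on avidin-coated plates. IC50 is the mean ± SD of at least three independent experiments.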

In data set [2] the target is Human immunodeficiency virus type 1 reverse transcriptase (Human immunodeficiency virus 1, UniProt Q72547). Description: Inhibition of recombinant HIV-1 reverse transcriptase RNase H domain after 10 mins. The method in brief:
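Recombinant HIV-1 RT (4.5 pmol) preincubated with compound 10 min at 37 °C. Then added: 3H-RNA/DNA duplex (E. coli RNA polymerase transcript of calf thymus ssDNA, 20,000 cpm) in 50 mM Tris-HCl pH 8.0, 10 mM DTT, 6 mM MgCl2, 80 mM KCl; 10 min at 37 °C. Stopped with cold 10% TCA/0.1 M pyrophosphate; filter-bound radioactivity counted.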

For data set [3], the system named is Human immunodeficiency virus 1. The experiment in a line: Antiviral activity against HIV1 3B infected in human MT4 cells assessed as inhibition of virus-induced cytopathic effect by MTT assay. The data set is classed as functional, organism-based. Conditions: Human immunodeficiency virus 1, 3B; call rule not given here. The method in brief: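 MT-4 cells infected with 100-300 CCID50 of HIV-1 IIIB (dose titrated in MT-4 cells) in the presence of 5-fold serial drug dilutions. Protection from virus-induced cytopathic effect read by MTT reduction to formazan, measured spectrophotometrically.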
(In general: Protection from cytopathic effect is a common read-out in antiviral testing.)

Data set [4] in a line: Cytotoxicity against human MT4 cells by MTT assay. Format: cell-based. Background: Tetrazolium assays rely on reduction of a dye to a coloured formazan, in cell work by metabolically active cells.
For data set [5], the system named is Human immunodeficiency virus 1. Description: Selectivity ratio of IC50 for recombinant HIV-1 reverse transcriptase RNase H domain to IC50 for HIV-1 integrase.

Chain of Human immunodeficiency virus type 1 integrase (Q7ZJM1 whole entry): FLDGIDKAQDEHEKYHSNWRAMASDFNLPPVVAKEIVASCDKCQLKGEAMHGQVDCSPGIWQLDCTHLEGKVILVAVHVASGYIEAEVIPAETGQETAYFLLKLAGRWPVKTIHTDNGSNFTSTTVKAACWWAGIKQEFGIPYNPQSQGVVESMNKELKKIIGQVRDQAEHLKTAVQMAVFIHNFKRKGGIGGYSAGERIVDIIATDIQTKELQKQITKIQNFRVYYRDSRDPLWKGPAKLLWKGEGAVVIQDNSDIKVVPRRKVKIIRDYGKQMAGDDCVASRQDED

Regarding `CCCCC1C(=O)N(O)C(=O)c2ccccc21` (centres undefined), the IC50 in data set [1] came out at 40.2 µM; in data set [2] (read-out: IC50) it was 13.2 µM. Also, the EC50 in data set [3] was over 25.4 µM. The CC50 in data set [4] was determined as 25.4 µM.

Turning to `O=c1c2ccccc2c(Cc2ccccc2)c(O)n1O`, the IC50 in data set [1] amounted to 39.9 µM; in data set [2] (read-out: IC50) it was 14.9 µM. In data set [3], the EC50 is over 88 µM. Further, the CC50 in data set [4] was 88 µM.

Regarding `CCCCCCCc1c(O)n(O)c(=O)c2ccccc12`, the IC50 in data set [1] was found to be 113 µM; in data set [2] (read-out: IC50), 45 µM. The Ratio IC50 in data set [5] stood at 0.4.

As to `CC1C(=O)N(O)C(=O)c2ccccc21` (centres undefined), the IC50 is 3.3 µM in data set [1] and 38.8 µM in data set [2] (read-out: IC50). The EC50 in data set [3] is over 250 µM. Further, in data set [4], the CC50 came to 250 µM.

Take `O=C1c2ccccc2C(Cc2ccccc2)C(=O)N1O` (centres undefined): the values for the IC50 in data set [1] and in data set [2] were 37.7 µM and “Not Active”, respectively. Further, the EC50 in data set [3] was over 95 µM. The compound also yielded a CC50 in data set [4] of 95 µM.

On to `Cc1ccc(CC2C(=O)N(O)C(=O)c3ccccc32)cc1` (centres undefined), for which the IC50 in data set [1] is 3.4 µM; in data set [2] (read-out: IC50) it was 80 µM. For the same compound, in data set [3], the EC50 is over 5.5 µM. The compound further gave a CC50 in data set [4] of 5.5 µM.

Turning to `O=C1c2ccccc2C(Cc2ccc(C(F)(F)F)cc2)C(=O)N1O` (centres undefined), the IC50 in data set [1] is 23.2 µM; in data set [2] (read-out: IC50), 42.7 µM. Also, in data set [3], the EC50 is over 6 µM. The CC50 in data set [4] amounted to 6 µM.

In the case of `CCCC1C(=O)N(O)C(=O)c2ccccc21` (centres undefined), the IC50 was found to be 21.1 µM in data set [1] and 46.8 µM in data set [2] (read-out: IC50). Further, the EC50 in data set [3] is over 25.4 µM. In data set [4], this compound had a CC50 of 25.4 µM.

For the compound `CC(C)C1C(=O)N(O)C(=O)c2ccccc21` (centres undefined), the figures for the IC50 in data set [1] and in data set [2] (read-out: IC50) were 35.5 µM and 18.5 µM, respectively. The EC50 in data set [3] is over 122 µM. The compound further came in with a CC50 in data set [4] of 122 µM.

On to `O=C1c2ccccc2C(CCc2ccccc2)C(=O)N1O` (centres undefined), for which the IC50 in data set [1] was 27.8 µM; in data set [2] it was “Not Active”. Moreover, in data set [3], the half-maximal effective concentration (EC50) was over 30 µM. In addition, the CC50 in data set [4] stood at 30 µM.

On to `CCCCCCc1c(O)n(O)c(=O)c2ccccc12`, for which the IC50 in data set [1] was 45.4 µM; in data set [2] (read-out: IC50), 7.8 µM. For the same compound, the EC50 in data set [3] was over 128 µM. Also, the CC50 in data set [4] turned out to be 128 µM.

As to `CCCCCC1C(=O)N(O)C(=O)c2ccccc21` (centres undefined), the IC50 in data set [1] was determined as 1.35 µM; in data set [2] (read-out: IC50), 33.6 µM. For the same compound, in data set [3], the EC50 is over 98.3 µM. Besides, the CC50 in data set [4] came out at 98.3 µM.

On to `CCCCCCC1C(=O)N(O)C(=O)c2ccccc21` (centres undefined), for which the IC50 in data set [1] turned out to be 11.4 µM; in data set [2] (read-out: IC50), 38 µM. In addition, the concentration giving a half-maximal response (EC50) in data set [3] was over 4.4 µM. For the same compound, in data set [4], half-maximal cytotoxicity (CC50) was put at 4.4 µM.

Consider `CCC1C(=O)N(O)C(=O)c2ccccc21` (centres undefined), for which the IC50 in data set [1] is 15.7 µM; in data set [2] (read-out: IC50) it was 70 µM. Further, in data set [3], the EC50 is over 250 µM. Besides, in data set [4], half-maximal cytotoxicity (CC50) was put at 250 µM.

For the compound `O=C1c2ccccc2C(CCCc2ccccc2)C(=O)N1O` (centres undefined), the IC50 in data set [1] worked out at 2.6 µM; in data set [2] (read-out: IC50) it was 66.8 µM. Moreover, the 50% effective concentration (EC50) in data set [3] was over 5.2 µM. The same compound came in with a CC50 in data set [4] of 5.2 µM.

What is called IC50 is the midpoint of a concentration-inhibition curve. The EC50 is the concentration that produces a half-maximal response. As a reminder, the CC50 is the concentration giving 50% cytotoxicity.
